From ChEMBL document CHEMBL3632537, “Chalcones from Angelica keiskei: Evaluation of Their Heat Shock Protein Inducing Activities” (J Nat Prod, 2015)
The source made the active and inactive calls. No cut-off for these calls is given here.

Columns and labels:
L132 (Homo sapiens) [1] = assay: Upregulation of HSF1 protein expression in human L132 cells by Western blot analysis
NCI-H460 = assay: Induction of hsp25 promoter activity in human NCI-H460 cells at 10 uM measured at 5 hrs by luciferase reporter gene assay relative to control; format: functional
Summary of the method: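 NCI-H460 human lung cancer cells carrying a luciferase reporter driven by the murine hsp25 promoter. Cells were plated at 1 × 10⁵ per well, grown 24 h, then exposed to 10 μM compound and harvested 5 h later. Lysate luciferase was normalized to β-galactosidase and expressed as fold induction over untreated control. Values are mean ± SD of three independent experiments.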

L132 (Homo sapiens) [2] = assay: Upregulation of HSP27 mRNA expression in human L132 cells by RT-PCR analysis
L132 (Homo sapiens) [3] = assay: Upregulation of HSP70 mRNA expression in human L132 cells by RT-PCR analysis
L132 (Homo sapiens) [4] = assay: Upregulation of HSP70 protein expression in human L132 cells by Western blot analysis
L132 (Homo sapiens) [5] = assay: Upregulation of HSF1 mRNA expression in human L132 cells by RT-PCR analysis
L132 (Homo sapiens) [6] = assay: Upregulation of HSP27 protein expression in human L132 cells by Western blot analysis
L132 (Homo sapiens) [7] = assay: Upregulation of HSP70 protein expression in human L132 cells at 2 uM measured at 6 hrs by Western blot analysis relative to control
L132 (Homo sapiens) [8] = assay: Upregulation of HSP27 protein expression in human L132 cells at 2 uM measured at 6 hrs by Western blot analysis relative to control
L132 (Homo sapiens) [9] = assay: Upregulation of HSP70 mRNA expression in human L132 cells at 2 uM measured at 3 hrs by RT-PCR analysis relative to control
[10] = Cytotoxicity against human L-132 cells assessed as cell viability at 1 to 8 uM after 12 hrs by MTT assay; format: cell-based; conditions: l132, 12 h
Summary of the method: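 L132 human lung fibroblasts exposed 12 h to 1, 2, 4 or 8 μM; medium swapped for MTT 0.5 mg/mL in PBS, 3 h at 37 °C, formazan dissolved in DMSO, absorbance at 540 nm converted to cell number via calibration curve; viability as ratio to DMSO no-treatment control; mean ± SD of three independent experiments, Student's t test vs untreated.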

L132 (Homo sapiens) [11] = assay: Upregulation of HSP27 mRNA expression in human L132 cells at 2 uM measured at 3 hrs by RT-PCR analysis relative to control
L132 (Homo sapiens) [12] = assay: Upregulation of HSF1 protein expression in human L132 cells at 2 uM measured at 6 hrs by Western blot analysis relative to control

Row | SMILES | Activity (L132 (Homo sapiens) [1]) | fold change (FC) (NCI-H460) | Activity (L132 (Homo sapiens) [2]) | Activity (L132 (Homo sapiens) [3]) | Activity (L132 (Homo sapiens) [4]) | Activity (L132 (Homo sapiens) [5]) | Activity (L132 (Homo sapiens) [6]) | fold change (FC) (L132 (Homo sapiens) [7]) | fold change (FC) (L132 (Homo sapiens) [8]) | fold change (FC) (L132 (Homo sapiens) [9]) | Activity [10] | fold change (FC) (L132 (Homo sapiens) [11]) | fold change (FC) (L132 (Homo sapiens) [12])
1 | COC(C)(C)/C=C/C/C(C)=C/Cc1c(O)ccc(C(=O)/C=C/c2ccc(O)cc2)c1O | inactive | 21.9 | inactive | inactive | inactive | inactive | inactive | – | – | – | – | – | –
2 | C=C(CCC=C(C)C)C(O)Cc1c(O)ccc(C(=O)/C=C/c2ccc(O)cc2)c1O (racemic) | – | 29.2 | – | – | – | – | – | 1.5 | 4.6 | 5 | Non-toxic | 1.5 | 4.3
3 | CC1=C(O)C(=O)C=C2C1=CC=C1[C@@]2(C)CC[C@@]2(C)[C@@H]3C[C@](C)(C(=O)O)CC[C@]3(C)CC[C@]12C [CELASTROL] | – | – | – | – | – | – | – | – | – | – | Toxic | – | –
